{"source": "paper PMC7501995", "about": "(Cell metabolism, 2020)", "key": {"[1]": {"test_system": "TXNIP expression in human islets", "assay_type": "cell-based", "method_in_brief": "(§1)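 INS-1 cells, C57BL/6J mouse islets (collagenase XI-isolated) or human islets (at least three donors, same-donor controls) kept overnight in 5 mM glucose RPMI 1640. Then incubated 24 h in 25 mM glucose RPMI 1640 with or without 1 µM test compound. TXNIP and related mRNAs measured by qRT-PCR; n = 6 (INS-1) or 3 (mouse islets) independent experiments.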"}, "[2]": {"test_system": "primary mouse hepatocytes", "assay": "Hepatocyte glucose output", "assay_type": "cell-based", "method_in_brief": "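Hepatocytes were isolated from male C57BL/6J, liver-specific GcgR-knockout or Txnip-deficient mice and plated on collagen at 3 × 10^5 cells/well in serum-free DMEM. After 4 h attachment, they were treated 24h with graded test-compound concentrations. For the last 6h, cells were washed twice in PBS and placed in serum-, glucose- and phenol red-free DMEM, with or without lactate (10 mM) and/or glucagon (100 nM). Medium glucose was read colorimetrically and normalized to total protein; n = 3–4 mice.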"}, "[3]": {"assay": "Plasma concentration and oral bioavailability in mice", "assay_type": "in vivo, mouse"}, "[4]": {"test_system": "human TXNIP promoter", "assay_type": "cell-based", "conditions": "INS-1 cells, 25 mM glucose, 5 μM, 24 h", "method_in_brief": "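INS-1 cells transfected with SV40-E-box or SV40-Control firefly plasmid (0.4 µg/mL) plus pRL-TK renilla control (10 ng/mL). After 18 h, switched to 5 mM glucose for 6 h, then to 25 mM glucose. Treated with or without 5 µM test compound for 24 h. Read by dual-luciferase assay; n = 6 independent experiments.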"}, "[5]": {"test_system": "db/db mice", "assay": "Oral treatment of obese, diabetic db/db mice", "assay_type": "in vivo, mouse"}, "[6]": {"test_system": "TXNIP mRNA expression in INS-1 cells", "assay": "TXNIP mRNA expression by qRT-PCR in INS-1 cells", "assay_type": "cell-based", "conditions": "rat INS-1 cells, 25 mM glucose, 1 μM, 24 h, qPCR", "method_in_brief": "as §1"}, "[7]": {"assay": "Cellular cytotoxicity assay", "assay_type": "cell-based", "conditions": "in vitro"}, "[8]": {"test_system": "db/db mice", "assay": "Hyperinsulinemic-euglycemic clamp in db/db mice", "assay_type": "in vivo, mouse", "method_in_brief": "(§2)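 Lean C57BL/6J or db/db mice given a jugular vein catheter 5–6 days beforehand; treated with test compound and fasted overnight. 2 h hyperinsulinemic-euglycemic clamp run in awake mice with human insulin (150 mU/kg prime, then 2.5 mU/kg/min). Tissue uptake in gastrocnemius and epididymal WAT from 2-[14C]DG-6-phosphate, separated by ion-exchange, and the plasma 2-[14C]DG profile. n = 5–6 mice/group.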"}, "[9]": {"test_system": "C57BL/6J mice", "assay": "Hyperinsulinemic-euglycemic clamp in lean C57BL/6J mice", "assay_type": "in vivo, mouse", "method_in_brief": "as §2"}, "[10]": {"test_system": "TXNIP expression in primary mouse islets", "assay": "TXNIP expression by qPCR in primary mouse islets at high glucose", "assay_type": "cell-based", "conditions": "25 mM glucose, 1 μM, 24 h", "method_in_brief": "as §1"}, "[11]": {"test_system": "αTC1-6 alpha cells", "assay": "Alpha cell glucagon expression and secretion", "assay_type": "cell-based, mouse", "conditions": "αTC1-6 cells", "method_in_brief": "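αTC1-6 mouse alpha cells grown in DMEM with 10% FBS, 16.7 mM glucose, 1 mM sodium pyruvate and 15 mM HEPES at 37°C, 5% CO2. Cells exposed to 5 µM test compound or vehicle for 1 h. Low-glucose secretion run at 1.67 mM glucose. Secreted glucagon measured by mouse glucagon ELISA; protein measured by BCA assay.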"}, "[12]": {"test_system": "primary mouse hepatocytes", "assay": "Hepatocyte cAMP production", "assay_type": "cell-based", "method_in_brief": "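Primary hepatocytes came from anesthetized lean chow-fed male C57BL/6J mice, liver-specific glucagon receptor knockout mice, or Txnip-deficient mice. They were plated on collagen at 3 × 10^5 cells/well in serum-free DMEM and left 4 h to attach. Medium was then changed and cells were exposed to graded test-compound concentrations with glucagon for 24h. Cells were washed twice in PBS and harvested in 0.1M HCl. Intracellular cAMP was measured by direct immunoassay; n = 3 independent experiments.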"}, "[13]": {"test_system": "polymerase II (Pol II) binding to the TXNIP promoter", "assay": "Chromatin immunoprecipitation of Pol II in INS-1 cells", "assay_type": "cell-based, rat", "conditions": "ChIP", "method_in_brief": "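INS-1 cells crosslinked in 1% formaldehyde/PBS for 15 min, then quenched with glycine. Lysed in SDS/Triton buffer, pH 8.1, with protease inhibitors, and sonicated (10 × 30 s pulses). 500 µg precleared lysate incubated with 4 µg anti-Pol II antibody or control IgG overnight at 4°C; 1/10 kept as input. Complexes captured on Protein A-Sepharose for 3 h, then washed in lysis, wash, LiCl and TE buffers. Regions probed: E-box, upstream TXNIP and IRS2 site. n = 3 independent experiments.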"}, "[14]": {"test_system": "L-type calcium channels", "assay": "Calcium channel blockade", "conditions": "in contrast to verapamil"}, "[15]": {"test_system": "TXNIP protein levels in INS-1 cells", "assay": "TXNIP protein immunoblotting in INS-1 cells", "assay_type": "cell-based, rat", "conditions": "24h", "method_in_brief": "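Rat INS-1 beta-like cells were grown at 37°C in humidified 5% CO2. Whole-cell protein extracts were prepared and protein was quantified by BCA assay. Equal protein amounts were loaded per lane for TXNIP immunoblotting.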"}, "[16]": {"test_system": "primary mouse hepatocytes", "assay": "Gene expression by qRT-PCR in primary hepatocytes", "assay_type": "cell-based", "method_in_brief": "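Primary hepatocytes from male C57BL/6J, liver-specific glucagon receptor knockout or Txnip-deficient mice, seeded on collagen at 3×10^5 cells/well in serum-free DMEM. After 4 h attachment, medium changed and cells given varying test compound concentrations for 24 h. Pck1/G6pc read in the presence of glucagon. mRNA quantified by qRT-PCR; n = 3 for knockout hepatocytes.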"}, "[17]": {"conditions": "GcgR−/−L hepatocytes, glucagon present"}}, "data": [{"smiles": "CS(=O)(=O)NCC1CCCN(c2ncnc3ccc(C(F)(F)F)cc23)C1", "note": "(centres unmarked) [SRI-37330, N-((1-(6-(trifluoromethyl)quinazolin-4-yl)piperidin-3-yl)methyl)methanesulfonamide]", "values": [{"measurement": "expression of other arrestin genes ARRB1 and ARRDC3 and of thioredoxin", "setting": "[1]; human islets, qRT-PCR, negative controls", "result": "not affected"}, {"measurement": "TXNIP expression in the context of high glucose", "setting": "[1]; isolated human islets, 25 mM glucose, 1 μM, 24 h", "result": "significantly inhibit TXNIP expression"}, {"measurement": "hepatocyte glucose output", "setting": "[2]; [17]", "result": "no longer able to inhibit hepatocyte glucose output or cAMP production"}, {"measurement": "glucose output", "setting": "[2]; primary hepatocytes of TXNIP-deficient mice, glucagon present", "result": "maintained its ability to block glucose output and glucagon-induced cAMP production"}, {"measurement": "basal or stimulated glucose output in the absence of glucagon", "setting": "[2]; wild-type primary hepatocytes, 24h, no substrate or lactate", "result": "did not affect basal or stimulated glucose output"}, {"measurement": "average plasma concentration", "setting": "[3]; mice, 100 mg/kg/day in the drinking water", "result": 5, "unit": "µmol/L"}, {"measurement": "oral bioavailability", "setting": "[3]; mouse, in vivo, po", "result": "orally bioavailable"}, {"measurement": "effect on heterologous SV40 promoter coupled with the TXNIP E-box motif", "setting": "[4]", "result": "confer SRI-37330 responsiveness"}, {"measurement": "hepatic steatosis (liver histology)", "setting": "[5]; db/db mice", "result": "dramatically improved the severe steatosis"}, {"measurement": "alpha cell mass", "setting": "[5]; db/db mice, islet morphometry", "result": "small, but significant decline in alpha cell mass"}, {"measurement": "alpha cell number", "setting": "[5]; db/db mice, islet morphometry", "result": "clear trend towards lower alpha cell number"}, {"measurement": "beta cell mass and number", "setting": "[5]; db/db mice, islet morphometry", "result": "remained unchanged"}, {"measurement": "fasting blood glucose", "setting": "[5]; db/db mice, oral", "result": "significantly downregulated"}, {"measurement": "fasting serum glucagon", "setting": "[5]; db/db mice, oral", "result": "significant downregulate"}, {"measurement": "fasting serum insulin", "setting": "[5]; db/db mice, oral", "result": "remained unchanged"}, {"measurement": "body weight", "setting": "[5]; db/db mice, oral, 4 weeks", "result": "did not affect body weights"}, {"measurement": "non-fasting blood glucose", "setting": "[5]; db/db mice, oral, 4 weeks", "result": "decreased significantly within 3 days of starting SRI-37330 treatment and returned to euglycemic levels"}, {"measurement": "effectiveness by oral gavage twice a day", "setting": "[5]; obesity-induced diabetes, gavage 12 h apart", "result": "confirmed its effectiveness in obesity- as well as STZ-induced diabetes"}, {"measurement": "TXNIP expression in the context of high glucose", "setting": "[6]", "result": "significantly inhibit TXNIP expression"}, {"measurement": "cytotoxicity", "setting": "[7]", "result": "no cytotoxicity"}, {"measurement": "basal hepatic glucose production", "setting": "[8]", "result": "significantly lower basal hepatic glucose production"}, {"measurement": "glucose infusion rate", "setting": "[8]", "result": "not significantly different"}, {"measurement": "hepatic insulin action", "setting": "[8]", "result": "not significantly different"}, {"measurement": "insulin-stimulated glucose uptake in skeletal muscle", "setting": "[8]", "result": "remained unchanged"}, {"measurement": "insulin-stimulated glucose uptake in white adipose tissue", "setting": "[8]", "result": "remained unchanged"}, {"measurement": "glucose infusion rates", "setting": "[9]; lean C57BL/6J mice", "result": "comparable between groups"}, {"measurement": "hepatic insulin action", "setting": "[9]; lean C57BL/6J mice", "result": "comparable between groups"}, {"measurement": "insulin-stimulated glucose uptake in white adipose tissue", "setting": "[9]; lean C57BL/6J mice, epididymal", "result": "comparable between groups"}, {"measurement": "insulin-stimulated glucose uptake in skeletal muscle", "setting": "[9]; lean C57BL/6J mice, gastrocnemius", "result": "comparable between groups"}, {"measurement": "basal hepatic glucose production", "setting": "[9]; lean awake C57BL/6J mice", "result": "significantly downregulated"}, {"measurement": "insulin sensitivity", "setting": "[9]; lean awake C57BL/6J mice", "result": "no alteration in insulin sensitivity"}, {"measurement": "TXNIP expression in the context of high glucose", "setting": "[10]", "result": "significantly inhibit TXNIP expression"}, {"measurement": "glucagon content", "setting": "[11]; 5 μM, 1h", "result": "did not lower proglucgon gene expression or glucagon content"}, {"measurement": "glucagon secretion", "setting": "[11]; 5 μM, 1h", "result": "significantly lower glucagon secretion"}, {"measurement": "proglucagon gene expression", "setting": "[11]; 5 μM, 24 h", "result": "did not lower proglucgon gene expression or glucagon content"}, {"measurement": "glucagon secretion in the context of low glucose", "setting": "[11]; 1.67 mM glucose", "result": "no effect on glucagon secretion"}, {"measurement": "glucagon secretion maximally stimulated by arginine and norepinephrine", "setting": "[11]; arginine 20 mM, norepinephrine 10 μM", "result": "no longer able to inhibit glucagon secretion"}, {"measurement": "cAMP production", "setting": "[12]; [17]", "result": "no longer able to inhibit hepatocyte glucose output or cAMP production"}, {"measurement": "glucagon-induced cAMP production", "setting": "[12]; primary hepatocytes of TXNIP-deficient mice", "result": "maintained its ability to block glucose output and glucagon-induced cAMP production"}, {"measurement": "glucagon-induced production of cAMP", "setting": "[12]; wild-type primary hepatocytes, 24h, glucagon", "result": "significantly downregulated in a dose-dependent manner"}, {"measurement": "Pol II binding to the E-box motif region of the TXNIP promoter", "setting": "[13]", "result": "effectively inhibited"}, {"measurement": "Pol II binding to upstream TXNIP promoter region and to IRS2 site", "setting": "[13]", "result": "but not to an upstream TXNIP promoter region or to an established Pol II binding site"}, {"measurement": "calcium channel blocker activity", "setting": "[14]", "result": "not a calcium channel blocker"}, {"measurement": "TXNIP protein levels", "setting": "[15]", "result": "inhibited TXNIP protein levels in a dose-dependent manner"}, {"measurement": "effect on glucagon-induced expression of Pck1 and G6pc", "setting": "[16]; primary hepatocytes of liver-specific glucagon receptor knockout mice (GcgR−/−L)", "result": "completely blunted"}, {"measurement": "glucagon-induced expression of Pck1 and G6pc", "setting": "[16]; primary hepatocytes of wild-type C57BL/6J mice, 5 μM, 24h", "result": "inhibited"}, {"measurement": "TXNIP signaling genes in primary hepatocytes or livers", "setting": "[16]; primary hepatocytes or livers of treated mice", "result": "not affected"}]}]}
